XiGFP reactiv = X-chromosome reactivation activator. hit rate 0.055% among 360,000. AID 743238. XiGFP mouse fibroblasts, % GFP-positive cells imaging, 3 d; cells co-treated with 5-aza-dC sensitizer; scaled so ellipticine positive control = 100%. activation, % at 7.58 µM;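 active = mean normalized replicate activation at least 10% and every replicate at or above 10%; inconclusive = only one of the two criteria met; inactive = mean below 10% and not all replicates reach 10%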
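System: 68-5-11 XiGFP fibroblast line | Buffer or medium: DMEM containing 5-aza-dC | Compound: Single point | Times: Compounds 3 days, fix/stain 15 min at room temperature | Benchmarks: Positive control ellipticine, 6 µM final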
PglD inh = PglD (C. jejuni) enzyme inhibition | purified PglD enzyme, DTNB colorimetric CoA detection | inhibition, % at 12.5 µM | hit rate 0.098% among 360,000; in the data active = inhibition above about 16%, passing the limit was not always enough; inconclusive = no clear call, values can overlap the other calls
E-selectin induc = induces E-selectin expression in human endothelial cells; HUVEC E-selectin immunofluorescence imaging; normalized: neutral wells 0, TNF-alpha wells 100; hit rate 0.37% among 260,000; P16581; activation, % at 7.58 µM; AID 686992;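 active = mean E-selectin-positive cell signal at least 10% of the positive control, reached in at least 60% of replicates, without over 20% cell loss; inconclusive = no rule given, readout overlaps actives, possibly toxicity-flagged; inactive = the rest, including those meeting only one limit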
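Assay system: HUVEC, human umbilical vein endothelial cells / Amount: 3,000 HUVEC/well / Controls: TNF-alpha positive control, DMSO neutral control / Compound dosing: single concentration / Medium: EGM-2 over gelatin coat / Evaluation: percent E-selectin-positive cells / Signal: immunofluorescence imaging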
Statin myotox sup = suppression of simvastatin myotoxicity | C2C12 myotubes + simvastatin, ATP luminescence, 48 h; scaled: DMSO 0, geranylgeraniol control 100 | rescue of ATP level, % at 7.49 µM | hit rate 0.78% among 330,000 | AID 602340;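 active = mean ATP rescue above about 67%, or every replicate alone reaching that limit, limit read from the data, passing the limit was not always enough; inconclusive = no clear call, values can overlap the other calls; inactive = mean under the limit and some replicate under it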;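 note: myotubes were challenged with 10 µM simvastatin during compound exposure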
DENV2 CPE = protects cells from dengue virus 2 cytopathic effect; DENV2-infected cells, cytopathic effect rescue, plate reader; CPE inhibition, % at 9.99 µM; hit rate 1.7% among 350,000; AID 651640; in the data active = CPE inhibition above about 20%, passing the limit was not always enough; inconclusive = no clear call, values can overlap the other calls; tested in BHK-21 cells
FGF22 binding = binders of recombinant human FGF22 by thermal shift; Q9HCT0; AID 651658; activity (Tm shift, normalised), % at 9.99 µM; SYPRO orange fluorescence; percent of sucrose octasulfate shift, DMSO zero; hit rate 1.5% among 340,000;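 active = mean Tm shift, scaled 0 neutral to 100 positive control, at about 1.3% or above, every replicate too, limit read from the data; inconclusive = no clear call, values can overlap the other calls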
Target sequence (Q9HCT0 whole entry, looked up): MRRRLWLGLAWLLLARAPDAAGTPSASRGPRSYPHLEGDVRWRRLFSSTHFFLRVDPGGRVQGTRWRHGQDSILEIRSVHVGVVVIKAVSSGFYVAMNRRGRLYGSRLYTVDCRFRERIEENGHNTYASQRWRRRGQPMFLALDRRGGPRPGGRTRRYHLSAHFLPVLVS
Numbers stand for hits; n = inactive; u = inconclusive; x = not tested or not shown. The list is not random: actives were taken first. Their share in the collection is about 3.3%.

SMILES	XiGFP reactiv	PglD inh	E-selectin induc	Statin myotox sup	DENV2 CPE	FGF22 binding
Cc1cc(=O)oc2cc(OCCSCCN3CCCC3)ccc12	n	n	n	x	36.5	n
CN(C)c1ccc(CNS(=O)(=O)c2ccc3c(c2)C(C)(C)C(=O)N3C)cc1	n	n	n	n	49	n
Cc1cc(C)n2nc(C(=O)OCC(=O)N(CC(C)C)C3CCS(=O)(=O)C3)nc2n1 (stereo not given)	n	n	n	96.1	n	n
O=C(NC1CCCCC1)N[C@@H]1C=C[C@@H](CC(=O)N2CCOCC2)O[C@@H]1CO	n	n	n	n	n	n
CC(C)C(=O)NNC(=O)CSc1nc(C2CCCCC2)nc2ccccc12	n	n	x	x	x	x
Cc1cccc(C(C(N)=O)c2ncc(C(F)(F)F)cc2Cl)c1 (stereo not given)	n	x	n	x	n	43.6
C[C@@H]1CN([C@@H](C)CO)S(=O)(=O)c2ccc(C#CC3CC3)cc2O[C@@H]1CN(C)C	n	n	n	n	u	n
C[C@H](CO)N1C[C@H](C)[C@@H](CN(C)Cc2ccc(C(F)(F)F)cc2)Oc2ccc(NC(=O)Cc3cn(C)c4ccccc34)cc2CC1=O	n	n	n	115	n	n
O=C(NCC[C@@H]1CC[C@H](NC(=O)C2CCCCC2)[C@H](CO)O1)c1cnccn1	n	n	n	n	n	n
COC(=O)CSc1nnc(-c2ccc(NS(=O)(=O)c3ccccc3)cc2)o1	x	n	x	n	x	x
Cn1c(=S)oc2ccccc21	n	n	n	89	n	n
Cc1noc(C)c1NC(=O)N(C)C[C@H]1Oc2ccc(NC(=O)Nc3ccc(C(F)(F)F)cc3)cc2C(=O)N([C@@H](C)CO)C[C@@H]1C	n	n	n	n	n	n
CCCN1C[C@H](C)[C@H](OC)CN(C)C(=O)c2cc(NS(=O)(=O)c3cn(C)cn3)ccc2OC[C@@H]1C	n	n	n	n	90.0	n
O=C(Nc1ccc(F)cc1)N1C[C@H]2[C@@H](c3ccccc31)[C@@H](CO)N2C(=O)Cc1ccccc1	n	n	n	n	n	n
Cc1cc(OCC(=O)NC(Cc2c[nH]c3ccc(O)cc23)C(=O)O)c2c(C)c(C)c(=O)oc2c1 (stereo not given)	x	n	x	n	94	n
COc1ccc(NC(=O)Nc2ccc3c(c2)CC(=O)N([C@H](C)CO)C[C@@H](C)[C@H](CN(C)S(=O)(=O)c2ccc(C)cc2)O3)cc1	n	x	n	x	34	n
CO[C@H]1CN(C)C(=O)c2cc(NS(=O)(=O)c3ccccc3)ccc2OC[C@H](C)N(Cc2nccs2)C[C@@H]1C	n	n	n	n	n	n
O=C(Nc1cc(F)ccc1F)N1CCCCN2[C@H](CO)[C@H](c3ccc(-c4ccccc4)cc3)[C@H]2C1	n	n	n	x	62.0	n
COc1ccc(S(=O)(=O)N(C)C[C@@H]2OCCCC[C@@H](C)Oc3ccc(NC(=O)NC4CCCCC4)cc3C(=O)N([C@H](C)CO)C[C@H]2C)cc1	n	n	x	x	n	n
COc1ccc(Cl)cc1C(=O)n1nc(C)cc1C	x	n	x	107	x	x
C[C@H]1CN([C@@H](C)CO)C(=O)Cc2cc(NC(=O)C3CCCCC3)ccc2O[C@@H]1CN(C)Cc1ccc(C(F)(F)F)cc1	n	n	n	n	39	n
O=C(CC(F)(F)F)N1C[C@H]2[C@@H](c3ccccc31)[C@@H](CO)N2Cc1cccnc1	n	n	n	n	27	n
CO[C@H]1CN(C)C(=O)c2ccc(NS(=O)(=O)c3ccc(Oc4ccccc4)cc3)cc2OC[C@@H](C)NC[C@@H]1C	n	n	n	n	n	n
O=C(C[C@@H]1CC[C@H]2[C@@H](COC[C@H](O)CN2CC2CCCC2)O1)NCC1CC1	n	x	n	x	n	x
CCCNC(=O)C[C@H]1CC[C@@H]2[C@@H](COc3ccc(NC(=O)NCCC)cc3C(=O)N2C)O1	n	x	n	x	n	x
SMILES	XiGFP reactiv	PglD inh	E-selectin induc	Statin myotox sup	DENV2 CPE	FGF22 binding
COc1ccc(-c2coc3cc(O)cc(O)c3c2=O)cc1	n	n	n	n	n	2.2
C#Cc1cccc(C(=O)N(Cc2cccnc2)CC2CCCN(C3CCCCC3)C2)c1 (stereo not given)	n	n	n	n	n	43
CCCNC(=O)N1CC2(CCN(Cc3nccs3)CC2)c2c([nH]c3cc(OC)ccc23)[C@H]1CO	n	x	n	x	n	n
CCCNC(=O)N1CC2(C1)[C@H](c1ccccc1)[C@H](CO)N2C(=O)CC1CC1	n	x	n	x	23.0	n
CCCN(C)C[C@H]1Oc2cc(C#CCC3CCCC3)ccc2S(=O)(=O)N([C@H](C)CO)C[C@@H]1C	x	n	x	n	n	n
CC(C)Oc1cc(O)c2c(=O)c(-c3ccc(O)cc3)coc2c1	n	n	114.5	n	n	n
CCN(CC)CCNC(=O)c1cc2c(=O)n(CC)c3ccccc3c2s1	n	n	63.2	n	n	n
COc1ccc(S(=O)(=O)N(C)C[C@H]2Oc3ccc(NC(=O)C4CCCCC4)cc3CC(=O)N([C@H](C)CO)C[C@@H]2C)cc1	n	n	n	n	n	n
COc1ccc(S(=O)(=O)N(C)C[C@H]2OCCCC[C@@H](C)Oc3ccc(NS(=O)(=O)c4ccc(F)cc4)cc3C(=O)N([C@@H](C)CO)C[C@H]2C)cc1	n	n	n	n	n	n
CCOC(=O)Cc1csc(NC(=O)COc2ccc(C)cc2)n1	n	n	x	n	n	43
COC(=O)CCC(=O)Nc1nnc(C(F)(F)F)s1	x	n	x	n	x	x
O=C(COc1ccc(S(=O)(=O)NC2CCCCC2)cc1)NC1CCCCC1	x	n	x	x	x	x
O=C(Nc1cccc(O)c1)c1cnn2cccnc12	x	n	x	n	n	n
CN1CCN(C2=Cc3ccc(Cl)cc3Sc3ccc(F)cc32)CC1	x	n	x	x	x	x
O=C(c1ccccn1)N1CC(=O)N2[C@H](CO)[C@@H](c3ccc(C#Cc4ccccc4)cc3)[C@@H]2C1	n	x	n	x	52	x
C[C@@H]1CN([C@H](C)CO)C(=O)Cc2cc(NS(=O)(=O)c3ccc(F)cc3)ccc2O[C@H]1CN(C)CC1CCCCC1	n	n	n	108	n	n
C[C@H]1CN([C@@H](C)CO)C(=O)c2cc(-c3ccc(F)cc3)cnc2O[C@H]1CN(C)Cc1ccc(F)cc1	n	x	n	n	x	x
